Test results published in ChEMBL document CHEMBL3632548, “Oxidized Metabolites of 20-Hydroxyecdysone and Their Activity on Skeletal Muscle Cells: Preparation of a Pair of Desmotropes with Opposite Bioactivities” (J Nat Prod, 2015).
Activity calls are given as the source filed them. The calls are words filed in the database; no cut-off is given here.

What was measured:
[1] = Drug level in aqueous solution treated with 20-hydroxyecdysone at 120 mg incubated for 2 days measured at 0.5 to 48 hrs by HPLC-DAD analysis in presence of NaOH; type: physicochemical; conditions: in vivo
Outline: (§1)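 20E (120 mg) is stirred at room temperature (22−25 °C) in 70% aqueous MeOH with 2% NaOH, and aliquots are taken over time. Analysis is by analytical HPLC on a C18 column with an aqueous acetonitrile gradient and 9.6% acetic acid, 1 mL/min. Compounds are quantified from peak AUC at each λmax against calibration dilutions and expressed relative to initial 20E. Three independent experiments; one-phase decay regression.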

C2C12 = experiment: Effect on glucose consumption in mouse C2C12 cells at 30 ug/ml after 24 hrs; type: functional, cell-based
Outline: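 C2C12 myoblasts are grown in high-glucose DMEM with 10% FBS at 37 °C, 5% CO2. At confluence they are switched to DMEM with 10% horse serum for 8 days to form myotubes. Myotubes are then given 10% FBS high-glucose DMEM with or without 30 μg/mL compound for 24 h. Glucose remaining in the medium is measured to calculate glucose consumption.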

[2] = Half life of the compound by HPLC analysis in presence of NaOH; type: physicochemical; outline: as §1
[3] = molecular target: RAC-alpha serine/threonine-protein kinase (Mus musculus) (UniProt P31750); experiment: Induction of Akt phosphorylation in mouse C2C12 cells at 30 ug/ml pretreated with compound for 24 hrs followed by fresh medium with compound addition measured after 2 hrs by Western blot analysis; type: cell-based
Outline: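 Differentiated C2C12 myotubes (8 days in horse serum medium) are exposed to 30 μg/mL compound in 10% FBS high-glucose DMEM for 24 h, without overnight serum starvation. Fresh medium with the same compound concentration is added for a further 2 h. Cells are lysed in SDS sample buffer, resolved on 10% SDS-PAGE, transferred to PVDF and probed for phospho- and total Akt.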

[4] = Drug level in aqueous solution treated with (2S,3R,5R,9R,10R,13R,14S,17S)-2,3,14-trihydroxy-10,13-dimethyl-17-((2R,3R)-2,3,6-trihydroxy-6-methylheptan-2-yl)-2,3,4,5,9,11,12,13,14,15,16,17-dodecahydro-1H-cyclopenta[a]phenanthren-6(10H)-one at 120 mg incubated for 2 days measured at 0.5 to 48 hrs by HPLC-DAD analysis in presence of NaOH; type: physicochemical; conditions: in vivo
Outline: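 120 mg 20E stirred with 100 mg NaOH at room temperature (22−25 °C) and sampled over time. Samples were analysed by HPLC on a C18 column using an aqueous acetonitrile gradient with acetic acid at 1 mL/min. Peak AUC was read at each compound's λmax and calibrated against dilutions of isolated compounds. Amounts are relative to initial 20E; three independent experiments.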

[5] = Chemical stability of the compound in neutral media at room temperature; type: physicochemical
[6] = Chemical stability of the compound in acidic media at pH 3 at room temperature; type: physicochemical; conditions: buffer
[7] = Chemical stability of the compound in basic media at pH 8 at room temperature; type: physicochemical; conditions: buffer
[8] = Drug level in aqueous solution treated with (2S,3R,5R,10S,13R,17S)-2,3,7-trihydroxy-10,13-dimethyl-17-((2R,3R)-2,3,6-trihydroxy-6-methylheptan-2-yl)-2,3,4,5,12,13,16,17-octahydro-1H-cyclopenta[a]phenanthren-6(10H)-one at 80 degC after 4 days; type: physicochemical; conditions: buffer, 96 h
[9] = Chemical stability of the compound at 80 degC; type: physicochemical
[10] = Drug level in aqueous solution treated with (2S,3R,10R,13R,14S,17S)-2,3,6,14-tetrahydroxy-10,13-dimethyl-17-((2R,3R)-2,3,6-trihydroxy-6-methylheptan-2-yl)-3,4,10,11,12,13,14,15,16,17-decahydro-1H-cyclopenta[a]phenanthren-7(2H)-one at pH 3; type: physicochemical; conditions: buffer
[11] = Drug level in aqueous solution treated with 20-hydroxyecdysone at 120 mg at pH 6 to 6.5 measured at 6 to 7 hrs hrs by HPLC-DAD analysis; type: physicochemical; conditions: in vivo
Outline: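 20E was reacted with NaOH at room temperature, and the mixture was set to pH 6−6.5 with acetic acid before evaporation under nitrogen. Products were quantified by C18 HPLC with an aqueous acetonitrile gradient, using AUC at λmax against calibration dilutions of isolated compounds. Amounts are expressed relative to initial 20E.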

[12] = Drug level in aqueous solution treated with (2S,3R,10R,13R,14S,17S)-2,3,6,14-tetrahydroxy-10,13-dimethyl-17-((2R,3R)-2,3,6-trihydroxy-6-methylheptan-2-yl)-3,4,10,11,12,13,14,15,16,17-decahydro-1H-cyclopenta[a]phenanthren-7(2H)-one at pH 8; type: physicochemical; conditions: buffer

Sequence of RAC-alpha serine/threonine-protein kinase (Mus musculus) (P31750 whole entry): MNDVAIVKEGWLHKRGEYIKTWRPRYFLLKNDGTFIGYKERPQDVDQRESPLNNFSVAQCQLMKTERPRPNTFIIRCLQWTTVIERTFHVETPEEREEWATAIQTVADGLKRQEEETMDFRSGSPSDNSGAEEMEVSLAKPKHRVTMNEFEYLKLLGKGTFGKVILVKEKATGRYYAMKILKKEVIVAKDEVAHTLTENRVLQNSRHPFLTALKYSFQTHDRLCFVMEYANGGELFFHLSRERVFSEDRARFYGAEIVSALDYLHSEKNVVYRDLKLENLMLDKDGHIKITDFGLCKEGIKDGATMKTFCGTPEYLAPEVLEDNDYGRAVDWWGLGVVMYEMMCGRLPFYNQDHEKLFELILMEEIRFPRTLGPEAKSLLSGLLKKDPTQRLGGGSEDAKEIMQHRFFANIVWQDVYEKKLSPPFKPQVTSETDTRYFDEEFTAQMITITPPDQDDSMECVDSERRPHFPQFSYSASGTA

Structure (SMILES): CC(C)(O)CC[C@@H](O)[C@](C)(O)[C@H]1CC[C@@]2(O)C3=C(CC[C@]12C)[C@@]1(C)C[C@H](O)[C@H](O)CC1=C(O)C3=O
- Drug metabolism [1]: metabolite_detected
- Activity (C2C12): inactive

Structure (SMILES): CC(C)(O)CC[C@@H](O)[C@](C)(O)[C@H]1CC[C@@]2(O)C3=CC(=O)[C@@H]4C[C@@H](O)[C@@H](O)C[C@]4(C)[C@H]3CC[C@]12C [20-HYDROXYECDYSONE]
- half-life [2]: 1.39 h
- Activity (C2C12): inactive
- Activity [3]: inactive

Structure (SMILES): CC(C)(O)CC[C@@H](O)[C@](C)(O)[C@H]1CC[C@@]2(O)C3=CC(=O)[C@@H]4C[C@@H](O)[C@@H](O)C[C@]4(C)C3=CC[C@]12C
- Activity (C2C12): inactive

Structure (SMILES): CC(C)(O)CC[C@@H](O)[C@](C)(O)[C@H]1CC[C@@]2(O)C3=CC(=O)[C@H]4C[C@@H](O)[C@@H](O)C[C@]4(C)[C@@]3(O)CC[C@]12C
- Drug metabolism [4]: metabolite_detected
- Activity (C2C12): inactive
- Activity [3]: Active

Structure (SMILES): CC(C)(O)CC[C@@H](O)[C@](C)(O)[C@H]1CC=C2C3=C(CC[C@@]21C)[C@@]1(C)C[C@H](O)[C@H](O)CC1=C(O)C3=O
- Stability [5]: Stable
- Stability [6]: Stable
- Stability [7]: Stable
- Drug metabolism [8]: metabolite_detected
- Stability [9]: Stable
- Drug metabolism [10]: metabolite_detected
- Drug metabolism [11]: metabolite_detected
- Activity (C2C12): inactive
- Activity [3]: Active

Structure (SMILES): CC(C)(O)CC[C@@H](O)[C@](C)(O)[C@H]1CC[C@@]2(O)C3=CC(=O)[C@@H]4C[C@@H](O)[C@@H](O)C[C@]4(C)[C@@]3(O)CC[C@]12C
- Drug metabolism [4]: metabolite_detected
- Activity (C2C12): inactive

Structure (SMILES): CC(C)(O)CC[C@@H](O)[C@](C)(O)[C@H]1CC=C2C3=C(O)C(=O)[C@@H]4C[C@@H](O)[C@@H](O)C[C@]4(C)C3=CC[C@@]21C
- Stability [5]: Stable
- Stability [6]: Stable
- Stability [7]: Stable
- Drug metabolism [12]: metabolite_detected
- Drug metabolism [1]: metabolite_detected
- Activity (C2C12): inactive
- Activity [3]: inactive
